Screens (PubChem)
Ecoli WT expand = E. coli BW25113 growth inhibition, expanded screen; 0.15% of 98,000 active; OD600 absorbance; growth inhibition, % at 100 µM;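 active = growth inhibition above about 50% at one test dose, limit read from the data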;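 note: growth measured after 20 h incubation at 37 °C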
WNV protease inh = WNV NS2B-NS3 proteinase inhibition; WNV NS2B-NS3 protease, fluorogenic substrate Ex360/Em465; active compounds read low; z-score (concentration not given with the values); 0.18% of 65,000 active; AID 577; in the data active = z-score below about -3
Ecoli tolC = blocks growth of E. coli BW25113 tolC mutant. growth inhibition, % at 10 µM (by protocol). 2.2% of 65,000 active. OD615;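 active = growth inhibition at or above a cutoff equal to the mean over every tested compound plus 3 SD, cut at about 60% in these data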;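 note: growth measured after 20 h incubation at 37 °C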
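Doses: one dose of 10 µM final / Material: E. coli BW25113 ΔtolC::kan, tolC deletion mutant strain / Buffer or medium: LB with kanamycin 50 µg/mL / Evaluation: percent growth inhibition / Detection: optical density read at 615 nm / Incubation: 37 °C, 20 h exposure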
TNAP act mid DEA = human TNAP activation, intermediate phosphate acceptor; P05186; purified TNAP, CDP-star luminescence, 100 mM DEA, 30 min; active compounds read high; scale: 0 levamisole-inhibited, 1 vehicle-only enzyme; activation factor at 20 µM; 64,000 tested, under 10 active; AID 813;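 active = activation factor of at least 2 at 20 µM, relative to controls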
Target sequence (P05186 whole entry, looked up): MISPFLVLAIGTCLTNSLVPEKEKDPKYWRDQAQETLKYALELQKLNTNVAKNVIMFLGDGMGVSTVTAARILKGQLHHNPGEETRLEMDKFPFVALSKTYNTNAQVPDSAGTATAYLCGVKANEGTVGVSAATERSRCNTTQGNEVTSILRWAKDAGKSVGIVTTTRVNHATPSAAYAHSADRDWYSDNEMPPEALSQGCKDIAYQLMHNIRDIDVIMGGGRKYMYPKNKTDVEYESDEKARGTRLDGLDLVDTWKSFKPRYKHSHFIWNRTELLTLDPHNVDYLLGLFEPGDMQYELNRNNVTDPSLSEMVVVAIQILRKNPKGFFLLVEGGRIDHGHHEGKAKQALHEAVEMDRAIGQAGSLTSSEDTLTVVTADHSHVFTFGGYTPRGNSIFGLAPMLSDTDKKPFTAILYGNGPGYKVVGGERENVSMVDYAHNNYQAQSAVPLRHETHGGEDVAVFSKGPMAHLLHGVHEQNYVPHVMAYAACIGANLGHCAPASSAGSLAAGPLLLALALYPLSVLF
BAP1 block = blocks human BAP1 ubiquitin-AMC hydrolysis. Q92560. recombinant BAP1, Ub-AMC hydrolysis fluorescence kinetic; active compounds read low. calls only at 20 µM. 0.48% of 72,000 active. AID 436;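 active = activity remaining at or below 50% of control, provided the compound also passes the data quality filters; inactive = the rest, including low values that fail the filters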
Each line names hits and unclear results; the compound was inactive in the other large screens. Only a selection was taken, and hits are over-represented in it overall.

CCCOC(=O)C1=C(C)NC2=C(C(=O)CC(C)(C)C2)C1c1ccc(OC)cc1 (configuration not stated)	none (no result: Ecoli WT expand, WNV protease inh, Ecoli tolC, TNAP act mid DEA)
O=C(CSc1nc(O)c(C2CCCCC2)c(=O)[nH]1)Nc1ccc(Cl)cc1	Ecoli tolC 62
CCCCOn1c(C)c(C(=O)OCC)c2c3nonc3ccc21	Ecoli tolC 66 (not shown: Ecoli WT expand, BAP1 block)
c1ccc(CC2CCN(c3nnnn3-c3ccccc3)CC2)cc1	Ecoli tolC 76
COCCOC(=O)C(C#N)c1nc2ccccc2nc1N1CCCC1 (configuration not stated)	none
O=C(NCc1ccc2c(c1)OCO2)c1ccc(COc2cccc(Cl)c2)o1	Ecoli tolC 79
Cc1cccc(-n2ncc3c(N(C)Cc4ccccc4)ncnc32)c1	Ecoli tolC 93 (no result: Ecoli WT expand)
Cc1cccc(NC(=O)c2cc3n(n2)C(C(F)(F)F)CC(c2ccc4c(c2)OCO4)N3)c1 (configuration not stated)	Ecoli tolC 68
Cc1ccc(Cn2c(SCC(C)C)nc3c2c(=O)n(C)c(=O)n3C)cc1	Ecoli tolC 92
COc1ccc(C2CC(C(F)(F)F)n3nc(C(=O)Nc4cccc(O)c4)cc3N2)cc1 (configuration not stated)	none (no result: Ecoli WT expand, WNV protease inh, Ecoli tolC, TNAP act mid DEA)
Cc1occc1-c1nnc(SCC(=O)c2ccc(F)cc2)n1Cc1ccco1	none
Clc1ccc(Cn2ncc3c(NCc4ccco4)ncnc32)c(Cl)c1	Ecoli tolC 68
CSCCOC(=O)C1=C(C)NC(=O)CC1c1ccccc1Cl (configuration not stated)	Ecoli tolC 62
COC(=O)c1ccc(CSc2nnc(NCc3ccccc3)s2)o1	none
Cc1sc(NC(=O)c2ccco2)c(CN2CCN(c3ccc(F)cc3)CC2)c1C	none (no result: WNV protease inh, Ecoli tolC, TNAP act mid DEA, BAP1 block)
Cc1ccc(-c2csc(N(CC3CCCO3)C(=O)c3ccco3)n2)cc1 (configuration not stated)	Ecoli tolC 67 (not shown: Ecoli WT expand, BAP1 block)
FC(F)(F)c1cccc(N2CCN(c3nnnn3-c3ccccc3)CC2)c1	Ecoli tolC 69
CCC(C)Sc1nc2c(cnn2-c2ccc(C)c(C)c2)c(=O)[nH]1 (configuration not stated)	none
COc1cccc(NC(=O)N2CCN(c3cccc(C)c3C)CC2)c1	Ecoli tolC 72 (not shown: BAP1 block)
CCCCOn1c(C)c(C(=O)OCC)c2c3no[n+]([O-])c3ccc21	none
CCn1c(C(=O)N2CCC(C(=O)NCCCSC3CCCCC3)CC2)cc2sccc21	Ecoli tolC 84
COc1ccc(OC)c(-c2cc(C(=O)N3CCc4ccccc4C3)no2)c1	Ecoli tolC 69 (not shown: BAP1 block)
O=C1NC(=Nc2ccccc2)S/C1=C\c1cccn1-c1ccccc1	none (no result: WNV protease inh, Ecoli tolC, TNAP act mid DEA, BAP1 block)
CCCCn1nc(NC(=O)c2cccs2)c2cc3cc(OC)ccc3nc21	Ecoli tolC 63 (not shown: BAP1 block)
C=CCOC(=O)C(C#N)c1nc2ccccc2nc1N1CCCC1 (configuration not stated)	Ecoli tolC 96
Cc1ccc2oc(-c3cccc(NC(=O)c4cc([N+](=O)[O-])ccc4Cl)c3)nc2c1	none (no result: Ecoli WT expand, WNV protease inh, Ecoli tolC, TNAP act mid DEA)
COc1cccc(-c2cc(C(=O)N3CCN(Cc4ccccc4)CC3)no2)c1	none
CCc1nc(N2CCCCC2C)c2oc3ccccc3c2n1 (configuration not stated)	Ecoli tolC 100
COc1ccccc1OCc1ccc(C(=O)NC(C)(C)C)o1	none
c1ccc(CCN2CCN(c3ncnc4c3cnn4-c3ccccc3)CC2)cc1	Ecoli tolC 66 (not shown: BAP1 block)
Cc1cc(N2CCCCC2)n2ncc(-c3ccccc3)c2n1	Ecoli tolC 75 (not shown: BAP1 block)
CCSc1nc2c(c(=O)n(C)c(=O)n2C)n1Cc1ccc(Cl)cc1	none (no result: Ecoli WT expand)
Cc1sc(NC(=O)c2ccco2)c(CN2CCN(c3ccccn3)CC2)c1C	Ecoli tolC 63
CCc1nc(N2CCCCC2)c2oc3ccccc3c2n1	Ecoli tolC 100
Cc1cccn2c(=O)c3cc(C(=O)N4c5ccccc5CC4C)n(C)c3nc12 (configuration not stated)	none
OC(COc1ccc(Cl)c2ccccc12)CN1CCN(c2ccccn2)CC1 (configuration not stated)	Ecoli tolC 100 (no result: BAP1 block)
O=C(Nc1ncc(Br)s1)C(Cc1ccccc1)n1cccc1 (configuration not stated)	Ecoli tolC 96
Cc1cc(Cl)c2c(c1)[C@]1(C(=O)N2)[C@@H]2C(=O)N(Cc3ccccc3)C(=O)[C@@H]2[C@@H]2CCCN21	none
C(=C\c1ccccc1)/CN1CCN(c2ncnc3c2oc2ccccc23)CC1	Ecoli tolC 100 (no result: BAP1 block)
O=C(c1ccco1)N(CC1CCCO1)c1nc(-c2ccccc2)cs1 (configuration not stated)	none
COc1cccc(-c2cc(C(=O)N3CCc4ccccc4C3)no2)c1	Ecoli tolC 90
O=C(COc1cccc(OC(F)F)c1)Nc1ccc(SC(F)F)cc1	Ecoli tolC 70 (no result: BAP1 block)
COc1ccc(C2=NOC3(CC(=O)N(c4ccc5ccccc5c4)C3=O)C2)c(OC)c1 (configuration not stated)	none (no result: WNV protease inh, Ecoli tolC, TNAP act mid DEA, BAP1 block)
CC1CCCN(c2ncnc3c2cnn3-c2ccc(Cl)cc2)C1 (configuration not stated)	Ecoli tolC 96 (no result: Ecoli WT expand)
CCCCn1nc(NC(=O)c2cccs2)c2cc3ccccc3nc21	Ecoli tolC 91 (no result: BAP1 block)
Cn1nnc2cc(C(=O)NC3CCCCC3)ccc21	WNV protease inh -5.2
Cc1ccc2oc(-c3cccc(NC(=O)c4ccc(Br)cc4)c3C)nc2c1	none (no result: Ecoli WT expand, WNV protease inh, Ecoli tolC, TNAP act mid DEA)
CCCn1nc(NC(=O)c2cccs2)c2cc3ccccc3nc21	none (no result: WNV protease inh, Ecoli tolC, TNAP act mid DEA, BAP1 block)
COc1ccc(Cl)cc1NC(=O)c1ccc(C)cc1	none (no result: Ecoli WT expand, WNV protease inh, Ecoli tolC, TNAP act mid DEA)
COc1ccc(-c2nnc(SCC(=O)c3[nH]c(C)c(C(C)=O)c3C)o2)cc1	none
CCN(CC)S(=O)(=O)c1ccc(C(=O)Nc2ccc(OC)cc2[N+](=O)[O-])cc1	none (no result: Ecoli WT expand, WNV protease inh, Ecoli tolC, TNAP act mid DEA)
Cc1cccc(-n2ncc3c(N4CCC(C)CC4)ncnc32)c1	Ecoli tolC 94
COc1ccccc1N1CCN(C(=O)Nc2cccc(Cl)c2)CC1	none (no result: WNV protease inh, Ecoli tolC, TNAP act mid DEA, BAP1 block)
CCOC(=O)C1=C(C)N=c2s/c(=C\c3cccn3C)c(=O)n2C1c1cccc(OC)c1OC (configuration not stated)	none
CC1CCCN(c2ncnc3c2cnn3-c2ccccc2)C1 (configuration not stated)	none (no result: Ecoli WT expand)
Cc1nn(S(=O)(=O)c2ccc([N+](=O)[O-])cc2)c(C)c1Sc1ccc(Cl)cc1	none (no result: Ecoli WT expand, WNV protease inh, Ecoli tolC, TNAP act mid DEA)
CC1=C(C(=O)OCc2ccc(C)cc2)C(c2ccccc2OCc2ccccc2)NC(=O)N1 (configuration not stated)	none (no result: Ecoli WT expand, WNV protease inh, Ecoli tolC, TNAP act mid DEA)
CCN1CCN(C(=O)C2CCN(C(=O)c3cc4sccc4n3CC)CC2)CC1	none
Cc1ccc(SCCNS(=O)(=O)c2ccc3c(c2)OCCO3)cc1	Ecoli tolC 74
CC(C)NC(=O)c1ccc2c(c1)nnn2C	none
Nc1nc(SCC(=O)NCCC(c2ccccc2)c2ccccc2)n[nH]1	none (no result: WNV protease inh, Ecoli tolC, TNAP act mid DEA, BAP1 block)
Cc1c(C(=O)Nc2ccc3c(c2)OCO3)sc2ncn(CC(=O)N3CC(C)CC(C)C3)c(=O)c12 (configuration not stated)	none (no result: WNV protease inh, Ecoli tolC, TNAP act mid DEA, BAP1 block)
Cc1ccc2oc(-c3ccc(NC(=O)c4ccc(F)cc4)c(C)c3)nc2c1	none (no result: Ecoli WT expand, WNV protease inh, Ecoli tolC, TNAP act mid DEA)
c1cnc(N2CCN(c3ncnc4c3oc3ccccc34)CC2)nc1	none (no result: Ecoli WT expand)
